Experimental data: ChEMBL document CHEMBL4152363, “Andrographolide derivative as STAT3 inhibitor that protects acute liver damage in mice” (Bioorg Med Chem, 2018)

What was measured:
Format in all cases: cell-based
[1] = target: T1, Signal transducer and activator of transcription 3 (Homo sapiens, UniProt P40763); experiment: Inhibition of IFNgamma-stimulated STAT3 activation in human AD293 cells incubated with IFNgamma for 16 hrs followed by compound addition measured after 24 hrs by luciferase reporter gene assay
In short: (§1)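 AD-293 or HeLa cells in DMEM/10% FBS stimulated with 20 pg/mL IFN-γ; compound treatment 24 h; luciferase activity measured in cell extracts; EC50 derived.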

[2] = target: T1, Signal transducer and activator of transcription 3; experiment: Inhibition of IL-6 stimulated STAT3 activation in human AD293 cells incubated with IL-6 for 16 hrs followed by compound addition measured after 6 hrs by luciferase reporter gene assay
In short: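 AD-293 cells stimulated with 2.5 μg/mL IL-6; compound treatment 6 h; luciferase activity read from cell extracts; EC50 derived.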

[3] = target: T1, Signal transducer and activator of transcription 3; experiment: Inhibition of […] activation in human AD293 cells incubated […] for 16 hrs followed by compound addition measured after 4 hrs by luciferase reporter gene assay
AD293 = experiment: (§2) Cytotoxicity against human AD293 cells; conditions: ad293
In short: (§3)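 AD-293 or HeLa cells grown in high-glucose DMEM with 10% FBS and 1% penicillin-streptomycin; compound exposure 24 h; cytotoxicity reported as CC10.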

[4] = target: T1, Signal transducer and activator of transcription 3; experiment: Inhibition of IFNgamma-stimulated STAT3 activation in human HeLa cells incubated with IFNgamma for 16 hrs followed by compound addition measured after 24 hrs by luciferase reporter gene assay; in short: as §1
[5] = target: T1, Signal transducer and activator of transcription 3; experiment: Inhibition of […] activation in human HeLa cells incubated […] for 16 hrs followed by compound addition measured after 4 hrs by luciferase reporter gene assay
In short: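 NF-κB pathway in AD-293 or HeLa cells stimulated with 50 ng/mL TNF-α; compound treatment 4 h; luciferase activity read from cell extracts; EC50 derived.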

HeLa = experiment: Cytotoxicity against human HeLa cells; in short: as §3
[6] = as §2; conditions: AD293 cells; in short: as §3

T1 sequence (P40763 whole entry): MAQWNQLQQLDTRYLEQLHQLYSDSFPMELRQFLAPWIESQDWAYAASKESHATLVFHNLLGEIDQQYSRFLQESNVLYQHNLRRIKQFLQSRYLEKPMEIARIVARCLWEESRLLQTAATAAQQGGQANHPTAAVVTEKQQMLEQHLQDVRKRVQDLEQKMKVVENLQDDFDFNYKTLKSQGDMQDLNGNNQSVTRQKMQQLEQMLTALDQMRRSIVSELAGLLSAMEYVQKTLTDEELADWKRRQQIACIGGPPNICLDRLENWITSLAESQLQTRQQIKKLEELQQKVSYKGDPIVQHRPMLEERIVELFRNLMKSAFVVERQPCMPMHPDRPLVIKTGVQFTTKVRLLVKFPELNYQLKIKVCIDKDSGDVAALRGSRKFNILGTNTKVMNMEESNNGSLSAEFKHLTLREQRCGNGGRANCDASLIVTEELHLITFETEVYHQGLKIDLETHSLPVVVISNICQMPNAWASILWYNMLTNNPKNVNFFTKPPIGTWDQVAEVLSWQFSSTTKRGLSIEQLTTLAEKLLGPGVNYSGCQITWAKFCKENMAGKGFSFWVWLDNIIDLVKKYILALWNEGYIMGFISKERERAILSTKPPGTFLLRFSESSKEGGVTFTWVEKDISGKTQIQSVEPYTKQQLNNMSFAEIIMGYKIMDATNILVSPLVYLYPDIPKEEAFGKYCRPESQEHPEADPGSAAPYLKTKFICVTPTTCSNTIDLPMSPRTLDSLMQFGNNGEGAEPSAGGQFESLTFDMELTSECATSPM

EC50 [1]	EC50 [2]	EC50 [3]	EC50 [4]	EC50 [5]	SMILES	CC10 (AD293)	CC10 (HeLa)	CC50 [6]
> 10 µM	> 10 µM	> 10 µM	> 10 µM	> 10 µM	C[C@@]12CCC(=O)[C@@](C)(CO)[C@H]1CC[C@]1(CO1)[C@H]2C/C=C1/C(=O)OC[C@H]1O	> 10 µM	> 10 µM	
4.75 µM	4.78 µM	7.98 µM	9.33 µM	> 10 µM	C=C1CC[C@H]2[C@@](C)(CCC(=O)[C@@]2(C)CO[Si](C)(C)C(C)(C)C)[C@@H]1C/C=C1/C(=O)OC[C@@H]1OC(C)=O		> 10 µM	8.23 µM
1.18 µM	2.21 µM	6.92 µM	4.33 µM	8.11 µM	C=C1CC[C@@H]2[C@](C)(CO[Si](C)(C)C(C)(C)C)[C@H](O)CC[C@@]2(C)[C@@H]1C/C=C1/C(=O)OC[C@H]1OC(C)=O		> 10 µM	7.33 µM
> 10 µM	> 10 µM	> 10 µM	> 10 µM	> 10 µM	C=C1CC[C@H]2[C@@](C)(CCC(=O)[C@@]2(C)COC(C)=O)[C@@H]1C/C=C1/C(=O)OC[C@H]1O[Si](C)(C)C(C)(C)C	> 10 µM	> 10 µM	
4.72 µM	4.34 µM	> 10 µM	> 10 µM	> 10 µM	C=C1CC[C@H]2[C@@](C)(CCC(=O)[C@@]2(C)CO[Si](C)(C)C(C)(C)C)[C@@H]1C/C=C1/C(=O)OC[C@@H]1O	> 10 µM	> 10 µM	
2.23 µM	2.56 µM	> 10 µM	> 10 µM	7.05 µM	CC(=O)OC[C@]1(C)C(=O)CC[C@@]2(C)[C@H](C/C=C3/C(=O)OC[C@@H]3O[Si](C)(C)C(C)(C)C)[C@@]3(CC[C@@H]21)CO3	> 10 µM	> 10 µM	
> 10 µM	> 10 µM	> 10 µM	> 10 µM	> 10 µM	C=C1CC[C@H]2[C@@](C)(CCC(=O)[C@@]2(C)CO)[C@@H]1C/C=C1/C(=O)OC[C@H]1O[Si](C)(C)C(C)(C)C	> 10 µM	> 10 µM	
> 10 µM	> 10 µM	> 10 µM	> 10 µM	> 10 µM	C=C1CC[C@H]2[C@@](C)(CCC(=O)[C@@]2(C)CO)[C@@H]1C/C=C1/C(=O)OC[C@@H]1OC(C)=O	> 10 µM	> 10 µM	
2.55 µM	2.65 µM	> 10 µM	> 10 µM	9.91 µM	CC(=O)OC[C@]1(C)C(=O)CC[C@@]2(C)[C@H](C/C=C3/C(=O)OC[C@@H]3O[Si](C)(C)C(C)(C)C)[C@]3(CC[C@@H]21)CO3	> 10 µM	> 10 µM	
> 10 µM	> 10 µM	> 10 µM	> 10 µM	> 10 µM	C=C1CC[C@H]2[C@@](C)(CCC(=O)[C@@]2(C)COC(C)=O)[C@@H]1C/C=C1/C(=O)OC[C@@H]1O[Si](C)(C)C(C)(C)C	> 10 µM	> 10 µM	
> 10 µM	> 10 µM	> 10 µM	> 10 µM	> 10 µM	C=C1CC[C@H]2[C@@](C)(CCC(=O)[C@@]2(C)CO)[C@@H]1C/C=C1/C(=O)OC[C@@H]1O[Si](C)(C)C(C)(C)C	> 10 µM	> 10 µM	
> 10 µM	> 10 µM	> 10 µM	> 10 µM	> 10 µM	C=C1CC[C@@H]2[C@](C)(CO)[C@H](O)CC[C@@]2(C)[C@@H]1C/C=C1/C(=O)OC[C@H]1O [ANDROGRAPHOLIDE]	> 10 µM	> 10 µM	
2.6 µM	3.04 µM	8.51 µM	> 10 µM	7.54 µM	CC(=O)O[C@@H]1COC(=O)/C1=C/C[C@@H]1[C@@]2(CC[C@@H]3[C@](C)(CO)[C@H](O)CC[C@]31C)CO2	> 10 µM	> 10 µM	
3.45 µM	3.05 µM	> 10 µM	> 10 µM	> 10 µM	CC(C)(C)[Si](C)(C)O[C@@H]1COC(=O)/C1=C/C[C@@H]1[C@]2(CC[C@@H]3[C@](C)(CO)[C@H](O)CC[C@]31C)CO2	> 10 µM	> 10 µM	
8.18 µM	> 10 µM	> 10 µM	> 10 µM	> 10 µM	C=C1CC[C@@H]2[C@](C)(COC(C)=O)[C@H](OC(C)=O)CC[C@@]2(C)[C@@H]1C/C=C1/C(=O)OC[C@H]1O[Si](C)(C)C(C)(C)C	> 10 µM	> 10 µM	
4.4 µM	> 10 µM	> 10 µM	> 10 µM	> 10 µM	CC(C)(C)[Si](C)(C)OC[C@]1(C)C(=O)CC[C@@]2(C)[C@H](C/C=C3/C(=O)OC[C@H]3O[Si](C)(C)C(C)(C)C)[C@]3(CC[C@@H]21)CO3	> 10 µM	> 10 µM	
> 10 µM	> 10 µM	> 10 µM	> 10 µM	> 10 µM	C=C1CC[C@@H]2[C@](C)(CO)[C@H](O)CC[C@@]2(C)[C@@H]1C/C=C1/C(=O)OC[C@@H]1O[Si](C)(C)C(C)(C)C	> 10 µM	> 10 µM	
3.45 µM	6.45 µM	7.75 µM	8.95 µM	8.81 µM	C=C1CC[C@H]2[C@@](C)(CCC(=O)[C@@]2(C)CO[Si](C)(C)C(C)(C)C)[C@@H]1C/C=C1/C(=O)OC[C@H]1O		> 10 µM	2.35 µM
8.15 µM	3.22 µM	7.28 µM	9.43 µM	9.96 µM	C=C1CC[C@@H]2[C@](C)(CO[Si](C)(C)C(C)(C)C)[C@H](O)CC[C@@]2(C)[C@@H]1C/C=C1/C(=O)OC[C@@H]1OC(C)=O		> 10 µM	6.83 µM
> 10 µM	> 10 µM	> 10 µM	> 10 µM	> 10 µM	C=C1CC[C@@H]2[C@](C)(COC(C)=O)[C@H](OC(C)=O)CC[C@@]2(C)[C@@H]1C/C=C1/C(=O)OC[C@@H]1O[Si](C)(C)C(C)(C)C	> 10 µM	> 10 µM	
5.81 µM	7.98 µM	> 10 µM	> 10 µM	> 10 µM	CC(=O)OC[C@]1(C)C(=O)CC[C@@]2(C)[C@H](C/C=C3/C(=O)OC[C@H]3O[Si](C)(C)C(C)(C)C)[C@@]3(CC[C@@H]21)CO3	> 10 µM	> 10 µM	
7.93 µM	6.1 µM	> 10 µM	> 10 µM	> 10 µM	C=C1CC[C@H]2[C@@](C)(CCC(=O)[C@@]2(C)CO)[C@@H]1C/C=C1/C(=O)OC[C@H]1OC(C)=O	> 10 µM	> 10 µM	
